Hits are enriched below; roughly 0.99% of the tested compounds scored in any of these assays.
ABCB1 block = blocks JC-1 efflux by human ABCB1 transporter. P08183. CCRF-Adr cells, flow cytometry. inhibition, % at 6.6 µM. 190,000 compounds, 0.067% hits; in the data active = inhibition above about 40%;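 note: 0% = vehicle and 100% = reference inhibitor; higher value means more JC-1 retained so stronger ABCB1 efflux block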
Ins promoter up = MIN6 insulin promoter up-regulation. MIN6 insulin promoter-GFP reporter, high-content imaging; active compounds read high. z-score at 5 µM. 190,000 compounds, 0.3% hits. AID 1625;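 active = z-score above 3 at 5 µM with at least 500 cells counted in the well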
GRK2 inh = inhibitors of human GRK2 displacing RNA aptamer; 330,000 compounds, 0.59% hits; bead flow cytometry, FAM-aptamer displacement from GRK2; P25098; inhibition of aptamer binding, % at 10 µM;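 active = inhibition of aptamer binding above 40%, roughly 3 SD of noise, on plates passing a quality check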;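 note: median bead fluorescence of bound FAM aptamer so fluorescent compounds give negative values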
DDE Tn7 FP inh = disrupts Tn7 cyclic peptide binding to fibrin D-Dimer-E complex. 370,000 compounds, 0.13% hits. P02675. inhibition, % at 8.3 µM. AID 720508. FP displacement of FITC-Tn7 peptide from fibrin DD(E); 0% = median of compound wells per plate;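 active = inhibition above the mean of compounds falling within the control limits plus 3 SD of them, cut at about 14% in these data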;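 note: 0% = plate median of compound wells and 100% = 10 µM Aha-Tn7 peptide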
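Assay system: Fibrin-DD(E) protein isolated from polymerized human fibrin clots; read-out basis: percent inhibition; medium: Tris/NaCl/CaCl2 buffer, pH 7.8; signal: FP measurement; incubation: 10 min plus 3 h, room temperature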
DDE Tn6 FP inh = DD(E)-Tn6 binding inhibition, primary FP screen | Fibrin DD(E) TRITC-Tn6 fluorescence polarization displacement | inhibition, % at 8.3 µM | 370,000 compounds, 0.21% hits;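 active = inhibition above a per-campaign cutoff: mean of compounds within control limits plus 3 SD, cut at about 15% in these data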;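 note: 0% = median of all compound wells on the plate and 100% = blocking peptide control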
ABCG2 inh = inhibitors of human ABCG2 transporter, ABCB1 counter-screen | Q9UNQ0 | IgMXP3 cells, JC-1 efflux, flow cytometry | inhibition, % at 6.6 µM | 190,000 compounds, 0.1% hits | AID 1325;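 active = inhibition above 80%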;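 note: 0% = DMSO and 100% = nicardipine control wells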
Target sequence (Q9UNQ0 whole entry, looked up): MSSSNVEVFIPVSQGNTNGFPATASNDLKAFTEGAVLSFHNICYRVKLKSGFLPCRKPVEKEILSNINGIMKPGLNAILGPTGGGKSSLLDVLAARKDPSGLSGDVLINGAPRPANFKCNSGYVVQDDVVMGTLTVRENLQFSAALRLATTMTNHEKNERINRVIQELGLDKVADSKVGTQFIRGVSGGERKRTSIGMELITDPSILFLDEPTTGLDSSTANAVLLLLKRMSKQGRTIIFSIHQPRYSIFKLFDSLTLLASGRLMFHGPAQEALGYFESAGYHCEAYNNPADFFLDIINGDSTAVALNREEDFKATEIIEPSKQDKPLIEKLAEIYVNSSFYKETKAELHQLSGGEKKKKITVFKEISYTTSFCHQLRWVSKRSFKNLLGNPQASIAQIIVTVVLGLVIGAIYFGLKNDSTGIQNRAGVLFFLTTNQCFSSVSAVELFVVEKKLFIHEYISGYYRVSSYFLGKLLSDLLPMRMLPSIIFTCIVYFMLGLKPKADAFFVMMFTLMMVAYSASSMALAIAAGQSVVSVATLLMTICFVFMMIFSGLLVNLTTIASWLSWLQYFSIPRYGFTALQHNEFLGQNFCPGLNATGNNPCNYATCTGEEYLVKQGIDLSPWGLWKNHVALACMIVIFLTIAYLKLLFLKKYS
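Test system: IgMXP3 cells (ABCG2) mixed with DDAO far-red-labelled CCRF-Adr cells (ABCB1). Reagent: JC-1 transporter substrate. Compound dosing: single test compound dose, 6.6 µM final. Times: 10 min compound exposure, 25 °C. Detection: flow cytometry of retained JC-1 fluorescence. Read-out basis: efflux inhibition in percent versus controls. Controls: nicardipine and DMSO wells.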
Tn6 DDE ctr = counter-screen for inhibitors of Tn6 peptide binding to fibrin DD(E); shares compounds with DDE Tn6 FP inh; TRITC-Tn6 fluorescence polarization displacement; 0% = median of compound wells, not DMSO; inhibition, % at 8.3 µM; 680 compounds, 2% hits; AID 720621;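 active = inhibition above the mean of test compounds lying between the control limits plus 3 SD of those, cut at about 14% in these data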;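 note: 0% = median of compound wells and 100% = wells with Aha-Tn7 blocking peptide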
DDE Tn6 confirm = DD(E)-Tn6 binding inhibition, FP confirmation. shares compounds with DDE Tn6 FP inh. FP displacement of TRITC-Tn6 peptide from DD(E); 0% = per-plate median of test wells. inhibition, % at 8.3 µM. 680 compounds, 10% hits;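 active = inhibition above the mean of compounds lying within the control limits plus 3 SD, cut at about 16% in these data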;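 note: 100% = high control wells holding a competing inhibitor peptide at 10 µM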
The depositor's hits bear a star; . = no result shown; + = active, no number; ! = a repeat was not active.

SMILES | ABCB1 block | Ins promoter up | GRK2 inh | DDE Tn7 FP inh | DDE Tn6 FP inh | ABCG2 inh | Tn6 DDE ctr | DDE Tn6 confirm
COc1ccc(Cl)cc1Cn1c(C)c(C(=O)NCc2ccc3c(c2)OCCO3)sc1=O | . | . | . | 3.9 | -3.2 | . | . | .
CCC(C)SCC(=O)Nc1ccc(S(=O)(=O)N2CCOCC2)cc1OC (centres undefined) | . | -0.18 | 0.0 | -2.8 | -3.0 | . | . | .
NC(N)=N/N=C/c1ccccc1OC(F)F | 0.4 | -0.79 | 0.0 | 1.1 | 17.1* | 10.5 | -1.2 | -0.6
O=C(C1CCN(c2ncnc3c2sc2cccc(F)c23)CC1)N1CCN(C(=O)C2CCCO2)CC1 (centres undefined) | . | . | . | 4.3 | 2.8 | . | . | .
C[C@]12c3[nH]c4cc(-c5ccco5)ccc4c3CCN1C(=O)[C@@H](CC(=O)NCCCn1ccnc1)C[C@@H]2C(=O)N1CCOCC1 | . | . | 0.0 | . | . | . | . | .
CCCCC(CC)C(=O)N1CCN(C(=O)c2ccco2)CC1 (centres undefined) | 0.3 | 0.28 | 3.0 | 4.9 | 16.6* | -0.8 | -8.9 | -10.4
Cc1ccc(-c2csc3ncnc(N4CCN(c5ccccc5O)CC4)c23)cc1 | . | . | 2.0 | 4.1 | 16.0* | . | 4.3 | -1.8
CCS(=O)(=O)Nc1ccc2c(c1)C(=O)N(C)[C@@H]1CC[C@H](CC(=O)OC)O[C@H]1CO2 | . | . | . | -2.7 | 3.5 | . | . | .
O=C1N=C(N2CCN(c3ccccc3)CC2)S/C1=C/c1ccco1 | . | -0.68 | 3.0 | 2.9 | 16.9* | . | 9.2 | 2.1
COC(=O)c1ccc2c(c1)SC1=C(CCCC1=O)N2 | 0.5 | 0.44 | 0.0 | -0.7 | 21.9* | -0.5 | 1.0 | 24.3*
CCC(=O)Nc1cc(OC)c(NC(=S)Nc2ccccc2CC)cc1OC | . | . | . | 1.2 | 74.0* | . | 3.9 | -7.0
O=C(NCC(=O)N1CCN(S(=O)(=O)c2cccc(F)c2)CC1)c1ccc(Br)o1 | . | . | 2.0 | -2.1 | 15.8* | . | 13.7 | 4.0
COc1cccc(CNC(=O)[C@H]2CCCN2C(=O)[C@H]2CCCN2C(=O)c2cccc3ccccc23)c1 | . | . | . | -0.1 | 5.1 | . | . | .
CCO/C(C)=N/Oc1cccc(N(C)C)c1 | . | . | . | 7.9 | 18.6* | . | 3.0 | 1.8
CCOc1cccc(CNn2cnnc2)c1OCc1ccccc1Cl | 0.9 | -0.67 | 3.0 | 10.7 | 2.3 | 3.8 | . | .
CCc1nc2c(OCc3ccc(C(F)(F)F)cc3)cccn2c1N(C)C(=O)c1ccc(C)cc1 | . | . | . | 5.2 | -8.4 | . | . | .
C=CCn1c(=O)c2c(nc3n2CC(C)CN3Cc2ccccc2)n(C)c1=O (centres undefined) | . | . | 0.0 | -8.3 | 17.1* | . | -1.3 | -11.8
COC(=O)COC(=O)c1ccc(Oc2nc(OC)nc(N(C)C)n2)cc1 | -2.5 | 0.69 | 0.0 | -9.2 | 20.6* | -4.7 | 0.4 | 4.0
CCOC(=O)[C@]12CCCCC/C=C\1N(CCc1ccc(Cl)cc1)C(=O)[C@H]2CC(=O)N1CCOCC1 | . | . | . | 5.1 | -4.8 | . | . | .
COc1ccc(C2C(C(=O)Nc3ccc(C)c(C)c3)CCC(=O)N2c2ccc(OC)cc2)cc1 (centres undefined) | . | . | . | 8.4 | -7.2 | . | . | .
CC(C)(C)c1ccc(-c2csc(N3CCC(C(N)=O)CC3)n2)cc1 | . | . | . | -3.9 | -5.4 | . | . | .
CC1(C)CCN2CCC(C)(C)c3c(O)ccc1c32 | . | . | 0.0 | 8.0 | 30.4* | . | 2.3 | 4.1
Cc1onc(-c2ccccc2)c1-c1ccnn1C(=O)NC(C)C | . | 0.72 | 1.0 | -3.8 | 8.4 | . | . | .
O=C(O)c1ccc(-n2nc(C(F)(F)F)c3c2CCCC3)cc1 | 0.2 | -0.12 | 0.0 | 2.1 | 21.1*! | 28.6 | 3.9 | 2.9
CCCCCn1c(=O)[nH]c2cc(C(=O)NCCCN3CCC(C)CC3)ccc2c1=O | -0.1 | -0.05 | 0.0 | 11.4 | 18.2* | 0.2 | -2.4 | -7.7
SMILES | ABCB1 block | Ins promoter up | GRK2 inh | DDE Tn7 FP inh | DDE Tn6 FP inh | ABCG2 inh | Tn6 DDE ctr | DDE Tn6 confirm
CCOc1cccc(CNCCO)c1OCc1ccc(Cl)cc1Cl | 0.7 | -1.22 | 0.0 | -4.1 | -4.0 | 38.1 | . | .
O=C1CCCC/C1=C\Nc1ccc(O)cc1 | -0.7 | . | 0.0 | 5.2 | 27.3* | -0.8 | 3.5 | 0.4
O=C(COC(=O)/C=C/c1ccco1)Nc1ccccc1 | 0.5 | -0.27 | 14.0 | 0.6 | 8.4 | 6.1 | . | .
O=C(COc1ccc2ccccc2c1)NCCc1ccc2c(c1)OCCO2 | 0.2 | 0.08 | 0.0 | -1.4 | 17.7* | 0.5 | -1.5 | -9.9
Cc1cc2cc(CNC(=O)c3ccc(S(=O)(=O)N4CCCCC4)cc3)ccc2[nH]1 | 0.0 | 1.51 | 0.0 | -10.4 | 18.3* | 0.7 | 4.8 | -5.3
O=C1CCC/C1=C/Nc1ccc2c(c1)OCO2 | 0.2 | -0.23 | 2.0 | 11.9 | 21.0* | 0.5 | 2.6 | 2.8
COc1cccc(NC(C(=O)Nc2cccc(C(C)=O)c2)c2ccccc2)c1 (centres undefined) | 0.4 | -1.3 | 0.0 | -1.4 | -1.9 | 5.6 | . | .
OCCN1CCN(CCOc2cccc(Cl)c2)CC1 | 1.3 | -0.11 | 0.0 | -7.2 | 16.6* | 9.4 | -0.3 | -3.6
O=[n+]1c2c(n([O-])c3cc(F)c(N4CCCC4)cc31)CCC2 | . | . | 10.0 | 11.6 | 15.6* | . | 4.2 | 17.1*
CC1CN(c2nc3ccccc3nc2SCC(=O)N2CCN(S(=O)(=O)c3ccccc3)CC2)CC(C)O1 (centres undefined) | . | . | . | 4.3 | -1.3 | . | . | .
C[C@H]1[C@@H](OC(=O)NCc2cccnc2)CC[C@@]23CCCN2C(=O)CCC[C@@H]13 | . | . | . | 2.4 | -11.1 | . | . | .
CC(C)c1ccc(CNc2nnnn2C)cc1 | . | . | 0.0 | 3.5 | 19.2* | . | 0.3 | 0.2
Cc1ccccc1NC(=O)OC1CCC12CCCCC2 (centres undefined) | . | . | . | 2.2 | 1.6 | . | . | .
COc1ccc(CCNC(=O)CC2SC(=NCCc3ccccc3)NC2=O)cc1 (centres undefined) | -0.1 | -0.3 | 2.0 | 2.9 | 4.8 | 3.6 | . | .
COc1ccc(C(=O)N(c2ccc(OC)cc2)S(=O)(=O)c2cccs2)cc1 | 4.9 | 0.03 | 0.0 | 1.6 | 2.3 | 10.9 | . | .
CC(C)(C)c1ccc(S(=O)(=O)NCCc2ccncc2)cc1 | 0.1 | -0.87 | 0.0 | -1.9 | 7.0 | 1.4 | . | .
CC1CCC(NC(=O)C2CCC(CNc3c(N4CCCCC4)c(=O)c3=O)CC2)CC1 (centres undefined) | . | -0.43 | 0.0 | 1.9 | 16.6* | . | 3.6 | -7.5
